Test results from paper PMC6210075 (ACS Omega, 2018).

Columns and labels:
rat FAAH = biological target: T1, rat FAAH (Rattus norvegicus, UniProt P97612); test: FAAH fluorescent inhibition assay, rat brain microsomes; assay type: biochemical
T1 sequence (P97612 1-579): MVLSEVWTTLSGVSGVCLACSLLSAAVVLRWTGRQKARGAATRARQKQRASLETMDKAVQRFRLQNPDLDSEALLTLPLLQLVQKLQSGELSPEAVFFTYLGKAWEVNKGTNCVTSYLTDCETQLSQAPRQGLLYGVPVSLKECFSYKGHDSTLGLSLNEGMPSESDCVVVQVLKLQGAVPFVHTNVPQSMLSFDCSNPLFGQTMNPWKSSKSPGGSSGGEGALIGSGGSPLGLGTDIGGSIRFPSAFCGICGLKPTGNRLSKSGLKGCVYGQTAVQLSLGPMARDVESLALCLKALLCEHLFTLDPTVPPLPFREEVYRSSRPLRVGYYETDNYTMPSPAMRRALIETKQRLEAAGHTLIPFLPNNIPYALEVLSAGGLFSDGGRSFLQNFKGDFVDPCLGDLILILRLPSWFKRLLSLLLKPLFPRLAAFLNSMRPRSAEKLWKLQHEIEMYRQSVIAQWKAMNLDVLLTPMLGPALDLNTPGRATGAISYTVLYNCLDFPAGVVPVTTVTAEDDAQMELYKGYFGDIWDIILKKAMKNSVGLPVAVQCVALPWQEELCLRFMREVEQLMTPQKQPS
In short: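 Rat brain microsomes: tissue homogenized in 20 mM phosphate (pH 7.4, 5 mM EDTA), spun at 9000g for 20 min, then 100 000g for 1 h, and stored at −80 °C. OMP (100 μM final) in 0.1 M sodium phosphate pH 8, 0.1 mg/mL BSA, 2% DMSO, 37 °C. Fluorescence (ex 303/em 394 nm) read every 30 s for 10 min. No-enzyme background subtracted. IC50 from linear regression of log[I] vs % remaining activity; triplicates.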

human sEH = biological target: T2, human sEH (Homo sapiens, UniProt P34913); test: FRET-based displacement assay for inhibitor dissociation from sEH; assay type: binding
T2 sequence (P34913 1-555): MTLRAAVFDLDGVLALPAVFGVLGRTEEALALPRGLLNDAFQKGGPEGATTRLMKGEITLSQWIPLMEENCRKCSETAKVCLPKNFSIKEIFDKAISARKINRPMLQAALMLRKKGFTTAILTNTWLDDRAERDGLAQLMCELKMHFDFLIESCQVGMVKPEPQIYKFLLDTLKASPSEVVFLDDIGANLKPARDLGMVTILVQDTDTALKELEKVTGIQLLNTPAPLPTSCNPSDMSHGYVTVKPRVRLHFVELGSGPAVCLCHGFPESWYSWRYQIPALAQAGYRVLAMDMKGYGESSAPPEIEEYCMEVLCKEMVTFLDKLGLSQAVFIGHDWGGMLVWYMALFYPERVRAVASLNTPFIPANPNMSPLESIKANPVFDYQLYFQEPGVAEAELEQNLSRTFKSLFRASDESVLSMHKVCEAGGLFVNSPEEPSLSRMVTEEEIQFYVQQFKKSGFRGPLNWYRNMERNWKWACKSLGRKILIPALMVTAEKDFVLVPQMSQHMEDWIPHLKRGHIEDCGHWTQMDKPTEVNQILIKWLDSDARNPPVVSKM

FAAH = biological target: T3, FAAH (Mus musculus, UniProt O08914); assay type: in vivo; conditions: mice, 1 mg/kg i.p. in DMSO, 4 h after dosing
T3 sequence (O08914 1-579): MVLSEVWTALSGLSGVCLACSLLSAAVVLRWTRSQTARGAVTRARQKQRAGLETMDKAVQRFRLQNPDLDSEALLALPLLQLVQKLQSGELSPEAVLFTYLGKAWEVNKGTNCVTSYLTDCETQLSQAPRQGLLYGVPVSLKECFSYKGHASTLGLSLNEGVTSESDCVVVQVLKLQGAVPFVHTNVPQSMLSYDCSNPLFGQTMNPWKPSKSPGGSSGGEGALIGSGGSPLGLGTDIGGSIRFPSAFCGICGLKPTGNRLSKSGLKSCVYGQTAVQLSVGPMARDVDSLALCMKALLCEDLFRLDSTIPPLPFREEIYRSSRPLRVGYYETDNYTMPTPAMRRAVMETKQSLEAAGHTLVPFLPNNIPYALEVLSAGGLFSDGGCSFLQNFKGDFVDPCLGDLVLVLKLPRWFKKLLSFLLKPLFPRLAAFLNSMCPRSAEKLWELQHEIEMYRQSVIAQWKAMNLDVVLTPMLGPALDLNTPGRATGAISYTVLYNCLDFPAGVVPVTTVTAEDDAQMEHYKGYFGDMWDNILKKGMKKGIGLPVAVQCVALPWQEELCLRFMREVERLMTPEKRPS
In short: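 Male Swiss Webster mice got test compound in 20 μL DMSO i.p. and were killed 4 h later. Tissue was homogenized about fivefold by weight in 20 mM phosphate, pH 7.4, 5 mM EDTA, then diluted 1000-fold (liver) or 100-fold (brain) in 100 mM phosphate, pH 8.0, 0.1% BSA. OMP (100 μM final) hydrolysis was read by fluorescence (303/394 nm) for 10 min, normalized to BCA protein, and expressed as % of vehicle.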

human CES2 = biological target: T4, human CES2 (Homo sapiens, UniProt O00748); test: Esterase assay, CES2; assay type: biochemical
T4 sequence (O00748 27-559): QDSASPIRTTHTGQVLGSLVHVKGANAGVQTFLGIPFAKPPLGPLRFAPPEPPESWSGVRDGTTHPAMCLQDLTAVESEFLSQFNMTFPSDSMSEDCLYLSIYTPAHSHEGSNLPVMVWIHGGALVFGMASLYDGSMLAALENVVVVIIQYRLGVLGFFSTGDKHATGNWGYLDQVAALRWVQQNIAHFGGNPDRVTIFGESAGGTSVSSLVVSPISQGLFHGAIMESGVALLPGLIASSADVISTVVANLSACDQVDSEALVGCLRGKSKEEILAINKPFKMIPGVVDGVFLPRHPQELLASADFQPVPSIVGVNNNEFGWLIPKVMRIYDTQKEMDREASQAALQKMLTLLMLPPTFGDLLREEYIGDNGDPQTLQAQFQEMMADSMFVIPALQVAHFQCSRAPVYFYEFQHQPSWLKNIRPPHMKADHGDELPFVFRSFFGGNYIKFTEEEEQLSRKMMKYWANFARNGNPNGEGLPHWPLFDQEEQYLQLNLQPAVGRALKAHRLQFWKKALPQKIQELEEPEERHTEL
In short: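 Crude recombinant human CES2 extract was used with 5 min inhibitor preincubation in 0.1 M sodium phosphate, pH 8, 0.1 mg/mL BSA, 2% final DMSO. Substrate was cyano(6-methoxynaphthalen-2-yl)methyl acetate (50 μM final). […] Triplicates.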

[1] = FAAH IC50 (60 min pre-incubation), 60 min pre-incubation

IC50 (rat FAAH; FAAH IC50 (5 min pre-incubation), 5 min pre-incubation) | t1/2 (half-life on the enzyme) (human sEH; human sEH) | koff (human sEH; read-out: koff × 10^–3) | SMILES | IC50 (rat FAAH; [1]) | residual brain FAAH activity, % of control (FAAH; brain) | residual liver FAAH activity, % of control (FAAH; liver) | IC50 (human CES2)
> 10000 nM | 4.4 min | 2.7 s⁻¹ | O=C(Nc1ccc(C(F)(F)F)cc1F)N1CCC(Cc2cccc(Oc3ccc(C(F)(F)F)cn3)c2)CC1 [compound 18] | 1100 nM | – | – | –
– | – | – | O=C(Nc1cccnc1)N1CCC(Cc2cccc(Oc3ccc(C(F)(F)F)cn3)c2)CC1 [PF-3845, reference compound] | 0.2 nM | 0.2 ± 0.1% | 22 ± 2% | 1100 nM
